According to ChEMBL document CHEMBL1938351, “The discovery of potent antagonists of NPBWR1 (GPR7)” (Bioorg Med Chem Lett, 2012):
Values belong to the compound of their own block, whether it stands above or below them. Calls of active or inactive are those of the source. The calls are words filed in the database; no cut-off is given here.

How the values were obtained:
[1] = biological target: T1, Neuropeptides B/W receptor type 1 (Mus musculus, UniProt P49681); experiment: Antagonist activity at mouse NPBWR1 expressed in CHO-K1 cells assessed as inhibition of hNPW23 and forskolin-stimulated cAMP production after 1 hr by TR-FRET assay; type: functional, cell-based
T1 sequence (P49681 whole entry): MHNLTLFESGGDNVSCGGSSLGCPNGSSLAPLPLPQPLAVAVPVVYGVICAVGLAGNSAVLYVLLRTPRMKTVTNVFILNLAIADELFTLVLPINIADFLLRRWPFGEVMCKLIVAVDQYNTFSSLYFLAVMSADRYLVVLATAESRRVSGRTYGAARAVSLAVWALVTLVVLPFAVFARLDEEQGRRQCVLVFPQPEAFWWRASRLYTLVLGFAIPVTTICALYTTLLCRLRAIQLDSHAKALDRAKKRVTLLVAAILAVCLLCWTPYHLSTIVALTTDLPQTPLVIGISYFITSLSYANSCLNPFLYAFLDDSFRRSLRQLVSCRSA

[2] = biological target: T1, Neuropeptides B/W receptor type 1; experiment: Displacement of [125]-hNPW23 from mouse NPBWR1 expressed in CHO-K1 cells membrane by scintillation proximity assay; type: cell membranes
[3] = system: LLC-PK1; experiment: P-glycoprotein-mediated efflux in pig LLC-PK1 cells expressing MDR1; type: cell-based; conditions: Sus scrofa
[4] = Metabolic stability in mouse liver microsomes assessed as compound remaining after 30 mins; type: ADME, Microsome; conditions: read-out: Stability
How it was run: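 Compounds were incubated with mouse liver microsomes. The read-out was the percentage of parent compound remaining at 30 min.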

[5] = biological target: T2, Neuropeptides B/W receptor type 1 (Homo sapiens, UniProt P48145); experiment: Antagonist activity at human NPBWR1 expressed in CHO-K1 cells assessed as inhibition of hNPW23 and forskolin-stimulated cAMP production after 1 hr by TR-FRET assay; type: functional, cell-based
T2 sequence (P48145 whole entry): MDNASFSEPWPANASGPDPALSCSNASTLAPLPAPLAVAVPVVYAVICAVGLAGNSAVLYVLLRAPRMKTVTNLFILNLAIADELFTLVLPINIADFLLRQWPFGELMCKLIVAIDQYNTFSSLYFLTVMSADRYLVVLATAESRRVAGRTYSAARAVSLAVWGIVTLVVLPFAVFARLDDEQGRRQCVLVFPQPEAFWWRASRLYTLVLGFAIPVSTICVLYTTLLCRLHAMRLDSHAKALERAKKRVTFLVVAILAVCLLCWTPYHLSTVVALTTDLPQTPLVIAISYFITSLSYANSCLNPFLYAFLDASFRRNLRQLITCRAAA

[6] = biological target: T2, Neuropeptides B/W receptor type 1; experiment: Displacement of [125]-hNPW23 from human NPBWR1 expressed in CHO-K1 cells membrane by scintillation proximity assay; type: cell membranes

SMILES: COc1ccc([C@@H](C)N[C@@H]2CC[C@H](C(=O)N3CCN(c4nccs4)CC3)[C@@H](c3ccsc3)C2)cc1
IC50 [1]: 207 nM
IC50 [2]: 194 nM

SMILES: C[C@@H](N[C@@H]1CC[C@H](C(=O)N2CCN(c3ccc(Cl)cn3)CC2)[C@@H](c2ccsc2)C1)c1ccc(Br)cc1
IC50 [1]: 2630 nM
IC50 [2]: 134 nM

SMILES: CC(C)(N[C@@H]1CC[C@H](C(=O)N2CCN(c3ccc(Cl)cn3)CC2)[C@@H](c2ccsc2)C1)c1ccc([N+](=O)[O-])cc1
IC50 [1]: 1100 nM
IC50 [2]: 100 nM

SMILES: COc1ccc(C2(N[C@@H]3CC[C@H](C(=O)N4CCN(c5nnc(C(F)(F)F)s5)CC4)[C@@H](c4ccsc4)C3)CCC2)cc1
Activity [3]: Active
remaining at 0.5 h [4]: < 10%

SMILES: O=C([C@H]1CC[C@@H](NC2(c3cccc(Br)c3)CCC2)C[C@@H]1c1ccsc1)N1CCN(c2ccc(Cl)cn2)CC1
IC50 [1]: 972 nM
IC50 [2]: 160 nM

SMILES: O=C([C@H]1CC[C@@H](NC2(c3ccc(Br)cc3)CCC2)C[C@@H]1c1ccsc1)N1CCN(c2ccc(Cl)cn2)CC1
IC50 [1]: 601 nM
IC50 [2]: 82 nM

SMILES: COc1ccc([C@@H](C)N[C@@H]2CC[C@H](C(=O)N3CCN(c4ccc(C)cn4)CC3)[C@@H](c3ccsc3)C2)cc1
IC50 [1]: 400 nM
IC50 [2]: 74 nM

SMILES: COc1ccc(C(C)(C)N[C@@H]2CC[C@H](C(=O)N3CCN(c4nc5ccccc5o4)CC3)[C@@H](c3ccsc3)C2)cc1
Activity [3]: Active
remaining at 0.5 h [4]: < 10%

SMILES: COc1ccc(CN[C@@H]2CC[C@H](C(=O)N3CCN(c4ccc(Cl)cn4)CC3)[C@@H](c3ccsc3)C2)cc1
IC50 [1]: 3590 nM
IC50 [2]: 1520 nM

SMILES: COc1ccc(C2(N[C@@H]3CC[C@H](C(=O)N4CCN(c5ccc(Cl)cn5)CC4)[C@@H](c4ccsc4)C3)CC2)cc1
IC50 [1]: 523 nM
IC50 [2]: 56 nM

SMILES: COc1ccc([C@@H](C)N[C@@H]2CC[C@H](C(=O)N3CCN(c4ccc(Cl)cn4)CC3)[C@@H](c3ccsc3)C2)cc1
IC50 [1]: 360 nM
Activity [3]: Active
IC50 [2]: 25 nM
IC50 [5]: 1920 nM
IC50 [6]: 324 nM
remaining at 0.5 h [4]: 0%

SMILES: Cc1ccc(C(C)(C)N[C@@H]2CC[C@H](C(=O)N3CCN(c4ccc(Cl)cn4)CC3)[C@@H](c3ccsc3)C2)cc1
IC50 [1]: 211 nM
IC50 [2]: 16 nM

SMILES: COc1ccc(C2(N[C@@H]3CC[C@H](C(=O)N4CCN(c5nnc(Br)s5)CC4)[C@@H](c4ccsc4)C3)CCC2)cc1
Activity [3]: Active
remaining at 0.5 h [4]: < 10%

SMILES: COc1ccc([C@@H](C)N[C@@H]2CC[C@H](C(=O)N3CCN(c4cc(Cl)ccn4)CC3)[C@@H](c3ccsc3)C2)cc1
IC50 [1]: 2140 nM

SMILES: C[C@@H](N[C@@H]1CC[C@H](C(=O)N2CCN(c3ccc(Cl)cn3)CC2)[C@@H](c2ccsc2)C1)c1ccccc1
IC50 [1]: 981 nM
IC50 [2]: 217 nM

SMILES: COc1ccc([C@@H](C)N[C@@H]2CC[C@H](C(=O)N3CCN(c4ncccc4Cl)CC3)[C@@H](c3ccsc3)C2)cc1
IC50 [1]: > 32000 nM

SMILES: COc1ccc(C2(N[C@@H]3CC[C@H](C(=O)N4CCN(c5nc6cc(C)ccc6o5)CC4)[C@@H](c4ccsc4)C3)CCC2)cc1
Activity [3]: Active
remaining at 0.5 h [4]: < 10%

SMILES: CC(C)(N[C@@H]1CC[C@H](C(=O)N2CCN(c3ccc(Cl)cn3)CC2)[C@@H](c2ccsc2)C1)c1ccc(Cl)cc1
IC50 [1]: 1700 nM
IC50 [2]: 27 nM

SMILES: COc1ccc([C@@H](C)N[C@@H]2CC[C@H](C(=O)N3CCN(c4cccc(Cl)n4)CC3)[C@@H](c3ccsc3)C2)cc1
IC50 [1]: 7490 nM

SMILES: CC(C)(N[C@@H]1CC[C@H](C(=O)N2CCN(c3ccc(Cl)cn3)CC2)[C@@H](c2ccsc2)C1)c1ccc(F)cc1
IC50 [1]: 320 nM
IC50 [2]: 17 nM

SMILES: COc1ccc([C@@H](C)N[C@@H]2CC[C@H](C(=O)N3CCN(c4ccc(C#N)cn4)CC3)[C@@H](c3ccsc3)C2)cc1
IC50 [1]: 7050 nM
IC50 [2]: 1140 nM

SMILES: COc1ccc([C@@H](C)N[C@@H]2CC[C@H](C(=O)N3CCN(c4ccc(OC)cn4)CC3)[C@@H](c3ccsc3)C2)cc1
IC50 [1]: 7300 nM

SMILES: COc1ccc([C@@H](C)N[C@@H]2CC[C@H](C(=O)N3CCN(c4ccc(Cl)cc4)CC3)[C@@H](c3ccsc3)C2)cc1
IC50 [1]: 3860 nM
IC50 [2]: 3720 nM

SMILES: COc1ccc(C2(N[C@@H]3CC[C@H](C(=O)N4CCN(c5nc6ccccc6o5)CC4)[C@@H](c4ccsc4)C3)CCC2)cc1
Activity [3]: Active
remaining at 0.5 h [4]: < 10%

SMILES: COc1ccc([C@@H](C)N[C@@H]2CC[C@H](C(=O)N3CCN(c4ccccn4)CC3)[C@@H](c3ccsc3)C2)cc1
IC50 [1]: 330 nM

SMILES: O=C([C@H]1CC[C@@H](NC2(c3ccccc3Br)CCC2)C[C@@H]1c1ccsc1)N1CCN(c2ccc(Cl)cn2)CC1
IC50 [1]: 2210 nM
IC50 [2]: 2200 nM

SMILES: COc1cccc(C2(N[C@@H]3CC[C@H](C(=O)N4CCN(c5ccc(Cl)cn5)CC4)[C@@H](c4ccsc4)C3)CCC2)c1
IC50 [1]: 1020 nM
IC50 [2]: 118 nM

SMILES: COc1ccc(C(C)(C)N[C@@H]2CC[C@H](C(=O)N3CCN(c4nc5ccccc5[nH]4)CC3)[C@@H](c3ccsc3)C2)cc1
Activity [3]: Active
remaining at 0.5 h [4]: < 10%

Further compounds by falling IC50 [1], results first:

IC50 [1]: 200 nM
SMILES: COc1ccc([C@@H](C)N[C@@H]2CC[C@H](C(=O)N3CCN(c4ccc(C(F)(F)F)cn4)CC3)[C@@H](c3ccsc3)C2)cc1

IC50 [1]: 115 nM
IC50 [2]: 42 nM
SMILES: COc1ccc([C@@H](C)N[C@@H]2CC[C@H](C(=O)N3CCN(c4nnc(C(F)(F)F)s4)CC3)[C@@H](c3ccsc3)C2)cc1

IC50 [1]: 55 nM
IC50 [2]: 14 nM
SMILES: COc1ccc([C@@H](C)N[C@@H]2CC[C@H](C(=O)N3CCN(c4ncc(Br)s4)CC3)[C@@H](c3ccsc3)C2)cc1

IC50 [1]: 43 nM
IC50 [2]: 11 nM
SMILES: COc1ccc(C(C)(C)N[C@@H]2CC[C@H](C(=O)N3CCN(c4ccc(Cl)cn4)CC3)[C@@H](c3ccsc3)C2)cc1

IC50 [1]: 24 nM
IC50 [2]: 4.5 nM
SMILES: COc1ccc([C@@H](C)N[C@@H]2CC[C@H](C(=O)N3CCN(c4nc5ccccc5s4)CC3)[C@@H](c3ccsc3)C2)cc1

IC50 [1]: 20 nM
IC50 [2]: 3.1 nM
SMILES: COc1ccc(C2(N[C@@H]3CC[C@H](C(=O)N4CCN(c5ccc(Cl)cn5)CC4)[C@@H](c4ccsc4)C3)CCC2)cc1

IC50 [1]: 20 nM
IC50 [2]: 8.3 nM
SMILES: COc1ccc([C@@H](C)N[C@@H]2CC[C@H](C(=O)N3CCN(c4nc5ccccc5[nH]4)CC3)[C@@H](c3ccsc3)C2)cc1

IC50 [1]: 18 nM
IC50 [2]: 2.8 nM
SMILES: COc1ccc([C@@H](C)N[C@@H]2CC[C@H](C(=O)N3CCN(c4nc5ccccc5o4)CC3)[C@@H](c3ccsc3)C2)cc1

IC50 [1]: 3 nM
IC50 [2]: 1.1 nM
IC50 [5]: 11 nM
IC50 [6]: 5.9 nM
remaining at 0.5 h [4]: < 10%
SMILES: COc1ccc(C2(N[C@@H]3CC[C@H](C(=O)N4CCN(c5nc6ccccc6[nH]5)CC4)[C@@H](c4ccsc4)C3)CCC2)cc1
Activity [3]: Active

IC50 [1]: 1.8 nM
IC50 [2]: 0.33 nM
remaining at 0.5 h [4]: < 10%
SMILES: COc1ccc(C2(N[C@@H]3CC[C@H](C(=O)N4CCN(c5nc6ccccc6s5)CC4)[C@@H](c4ccsc4)C3)CCC2)cc1
Activity [3]: Active

IC50 [1]: 1.3 nM
IC50 [2]: 0.18 nM
remaining at 0.5 h [4]: < 10%
SMILES: COc1ccc(C2(N[C@@H]3CC[C@H](C(=O)N4CCN(c5nc6ccc(F)cc6o5)CC4)[C@@H](c4ccsc4)C3)CCC2)cc1
Activity [3]: Active

IC50 [1]: 0.86 nM
IC50 [2]: 0.2 nM
remaining at 0.5 h [4]: < 10%
SMILES: COc1ccc(C2(N[C@@H]3CC[C@H](C(=O)N4CCN(c5nc6cc(F)ccc6o5)CC4)[C@@H](c4ccsc4)C3)CCC2)cc1
Activity [3]: Active

IC50 [1]: 0.66 nM
IC50 [2]: 0.42 nM
remaining at 0.5 h [4]: < 10%
SMILES: COc1ccc(C2(N[C@@H]3CC[C@H](C(=O)N4CCN(c5nc6cc(F)ccc6[nH]5)CC4)[C@@H](c4ccsc4)C3)CCC2)cc1
Activity [3]: Active
